According to the array DNA melting data of Ke et al. (doi:10.1101/2024.01.08.574731):

Tests used:
[1] = folding enthalpy; higher = less favourable; fluorescence melt of hairpins on a sequencing array, two-state fit; conditions: sodium 0.088 M
Procedure, shortened: (§1)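 In 50 mM Na-HEPES pH 8.0 containing 25 mM NaCl, hairpins from the library on a sequenced MiSeq flow cell were imaged for Cy3 fluorescence at 2.5 °C steps up to 60 °C, with Cy3 and quencher oligos annealed. After normalisation to pre-quench Cy3 and to control constructs, two-state fits with bootstrapping gave melting temperature and folding enthalpy. Four replicates were combined by inverse-variance weighting, and fitted temperatures were shifted up by 9.35 °C to match UV melts.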

[2] = melting temperature; fluorescence melt of hairpins on a sequencing array, two-state fit, raised by 9.35 °C to match UV melts; conditions: sodium 0.088 M
Procedure, shortened: as §1

GGGTCTTCGAAAGAACCC (((..(((....))))))
folding enthalpy [1]: -29.2 kcal/mol
Tm [2]: 40.6 °C

GGATATTCGAAAGAATCC (((..(((....))))))
folding enthalpy [1]: -13.6 kcal/mol
Tm [2]: 26.9 °C

TTGTTGAAAAACAA (((((....)))))
folding enthalpy [1]: -11.4 kcal/mol
Tm [2]: 30.7 °C

GAACACGGAAACGTGCTC ((.((((....)))).))
folding enthalpy [1]: -18.6 kcal/mol
Tm [2]: 43 °C

GATCGTTTTCACGATC ((((((....))))))
folding enthalpy [1]: -45.2 kcal/mol
Tm [2]: 55.4 °C

GATACCGGAAACGGTATC (((((((....)))))))
folding enthalpy [1]: -34.2 kcal/mol
Tm [2]: 65 °C

GGCTCGGGAAACCGGGCC (((.(((....))).)))
folding enthalpy [1]: -38.4 kcal/mol
Tm [2]: 66 °C

GCTCTGGCGAAAGCCAGC (((..(((....))))))
folding enthalpy [1]: -6.82 kcal/mol
Tm [2]: 31.5 °C

TCCCTGAAAAGGGA (((((....)))))
folding enthalpy [1]: -15.6 kcal/mol
Tm [2]: 48.3 °C

GGGCGTGGAAACATGCCC ((((.((....)).))))
folding enthalpy [1]: -42.9 kcal/mol
Tm [2]: 63.1 °C

CGACCGGAAACGGAGTCG ((((((....)))..)))
folding enthalpy [1]: -27.2 kcal/mol
Tm [2]: 45.4 °C

GAAATTGGAAACAATTTC (((((((....)))))))
folding enthalpy [1]: -35.8 kcal/mol
Tm [2]: 51.3 °C

ATGTCGAAAGACAT (((((....)))))
folding enthalpy [1]: -19.6 kcal/mol
Tm [2]: 53.5 °C

GATCGTTCAGACGATC ((((((....))))))
folding enthalpy [1]: -38.9 kcal/mol
Tm [2]: 55.6 °C

GACCGGGGAAACTCGGTC (((((.(....).)))))
folding enthalpy [1]: -50.3 kcal/mol
Tm [2]: 56.3 °C

GTTAGCGAAAGCTAAC ((((((....))))))
folding enthalpy [1]: -28.2 kcal/mol
Tm [2]: 66.4 °C

GATGCGGGAAACCGTGTC ((..(((....)))..))
folding enthalpy [1]: -26.3 kcal/mol
Tm [2]: 43.7 °C

GCTGTGGGAAACCGTAGC (((..((....))..)))
folding enthalpy [1]: -18.5 kcal/mol
Tm [2]: 34.4 °C

GAGTCCCGAAAGGGCTC (((.(((....))))))
folding enthalpy [1]: -25.5 kcal/mol
Tm [2]: 59.5 °C

GGAGGACGAAAGTCTTCC (((.(((....))).)))
folding enthalpy [1]: -30.1 kcal/mol
Tm [2]: 53.5 °C

GCACTTCGAAAGAACTGC (((.(((....))).)))
folding enthalpy [1]: -22.1 kcal/mol
Tm [2]: 34.4 °C

GTCGTGCGAAAGCAAGAC (((.(((....))).)))
folding enthalpy [1]: -34.7 kcal/mol
Tm [2]: 59.7 °C

GCACTTGGAAACAAGCGC ((.((((....)))).))
folding enthalpy [1]: -45 kcal/mol
Tm [2]: 49.5 °C

GATCCGTACCCGGATC ((((((....))))))
folding enthalpy [1]: -39 kcal/mol
Tm [2]: 56.4 °C

GATGACGAAAGTCGATC ((((((....))).)))
folding enthalpy [1]: -18.8 kcal/mol
Tm [2]: 45.2 °C

GAAAGCGAAAGCTTCTTC ((((((....)))..)))
folding enthalpy [1]: -24.5 kcal/mol
Tm [2]: 53.5 °C

GTAACCGAAAGGTGGTAC ((((((....)))..)))
folding enthalpy [1]: -12.3 kcal/mol
Tm [2]: 33.8 °C

GGAGGTGGAAACACCTTC (.(((((....))))).)
folding enthalpy [1]: -29 kcal/mol
Tm [2]: 51.4 °C

GTGGCCGAAAGGCTCAC ((((((....))).)))
folding enthalpy [1]: -16.2 kcal/mol
Tm [2]: 54.9 °C

GCGAGGATCGC ((((...))))
folding enthalpy [1]: -23.7 kcal/mol
Tm [2]: 59.4 °C

GGGTGTCGAAAGACTCCC (((.(((....))).)))
folding enthalpy [1]: -42.3 kcal/mol
Tm [2]: 58.3 °C

GATCGTACCTACGATC ((((((....))))))
folding enthalpy [1]: -50.5 kcal/mol
Tm [2]: 55.6 °C

GATCTAAGGCTAGATC ((((((....))))))
folding enthalpy [1]: -25.3 kcal/mol
Tm [2]: 38.8 °C

GATCCTGTTAAGGATC ((((((....))))))
folding enthalpy [1]: -48.7 kcal/mol
Tm [2]: 65.7 °C

GTTCACGAAAGTGCAAC ((((((....))).)))
folding enthalpy [1]: -16.8 kcal/mol
Tm [2]: 37.8 °C

GATCAGTCACTGATC ((((((...))))))
folding enthalpy [1]: -39.9 kcal/mol
Tm [2]: 50.1 °C

GGTGGGGGAAACTCCGCC ((.((.(....).)).))
folding enthalpy [1]: -26.4 kcal/mol
Tm [2]: 49.6 °C

GCACTAGCGAAAGCTTGC (((..(((....))))))
folding enthalpy [1]: -12.6 kcal/mol
Tm [2]: 38.6 °C
